Source: ChEMBL document CHEMBL1123039, “N-substituted imidazolines and ethylenediamines and their action on alpha- and beta-adrenergic receptors” (1985)

Experiments:
[1] = test system: Rattus norvegicus; test: The dose required to increase diastolic blood pressure by 50 mmHg in pithed rats after intravenous administration; assay type: functional; conditions: Artery
Summary of the method: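 Pithed rat preparation with the right femoral vein cannulated for iv dosing (1 mL/kg). At least 30 min equilibration preceded drugs. Pressor effect was read as the increase in diastolic blood pressure (mmHg), and heart rate was recorded by a pulse-triggered cardiotachometer. Values are mean ± SEM.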

[2] = test system: Rattus norvegicus; test: Tested for alpha-2 adrenoceptor-Mediated Pressor Response in Pithed Rats; Dose ratio by subsequent administration of antagonist (yohimbine) intravenously at a dose of 1 mg/kg; assay type: functional; conditions: route intravenous
Summary of the method: (§1)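 Pithed rats; drugs given iv through the cannulated right femoral vein at 1 mL/kg after at least 30 min equilibration. Pressor responses to the agonist were recorded as rises in diastolic blood pressure (mmHg), with and without pretreatment with prazosin (0.1 mg/kg, iv; α1-selective) or yohimbine (1 mg/kg, iv; α2-selective). Shift of the agonist dose-response was expressed as a dose ratio (mean ± SEM).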

[3] = test system: Rattus norvegicus; test: Tested for alpha-1 adrenoceptor-Mediated Pressor response in Pithed Rats; Dose ratio subsequent administration of antagonist (Prazosin) intravenously at a dose of 0.1 mg/kg; assay type: functional; conditions: route intravenous
Summary of the method: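 Pithed rats; drugs given iv via the right femoral vein at 1 mL/kg after at least 30 min equilibration. The pressor response is the rise in diastolic blood pressure (mmHg). Agonist pressor responses were measured after α1-selective blockade with prazosin (0.1 mg/kg, iv), and the dose ratio for the pressor response was derived. Values are mean ± SEM.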

[4] = test system: Adrenergic receptor alpha (Rattus norvegicus); test: The selectivity was evaluated against alpha 1 and alpha 2 adrenoceptors
[5] = test system: Rattus norvegicus; test: Tested for alpha1 adrenoceptor-Mediated Pressor Response in Pithed Rats; Dose ratio subsequent administration of antagonist (Prazosin) intravenously at a dose of 0.1 mg/kg; assay type: functional; conditions: route intravenous; summary of the method: as §1

Structure (SMILES) | ED50 [1] [mg/kg] | Dose ratio [2] | Dose ratio [3] | Selectivity [4] | Dose ratio [5]
Br.Br.CCN1CCc2nc(N)oc2CC1 | 0.026 |  |  |  | 
Oc1ccc(CC2=NCCN2)cc1O | 0.00035 | 0.4 | 0.8 | 2 | 
Cl.Oc1ccc(CCN2C=NCC2)cc1O | 0.024 | 2.1 |  | 0.7 | 1.3
Cl.Cl.NCCNCc1ccc(O)c(O)c1 | 0.305 | 4.4 |  | 1.3 | 5.5
Cl.Oc1ccc(CN2C=NCC2)cc1O | 0.035 | 2.4 |  | 2.2 | 5.3
Cl.Cl.NCCNCCc1ccc(O)c(O)c1 | 0.028 | 5.7 |  | 0.3 | 1.7
c1ccc(C2CC2)c(OCC2=NCCN2)c1 [CIRAZOLINE] | 0.0006 |  |  |  | 
